ChEMBL document CHEMBL5236619, “Design and Optimization of 1H-1,2,3-Triazole-4-carboxamides as Novel, Potent, and Selective Inverse Agonists and Antagonists of PXR” (J Med Chem, 2022)
pEC50, pIC50: −log10 of the molar value. Activity calls are given as the source filed them. The calls are words filed in the database; no cut-off is given here.

Assays:
[1] = molecular target: T1, PXR (NR1I2) ligand binding domain (Homo sapiens, UniProt O75469); assay: Inhibition of BODIPY FL vindoline binding to recombinant human GST-tagged PXR LBD (111 to 434 residues) expressed in baculovirus infected insect cells at 10 uM incubated for 1 mins under shaking condition followed by 60 mins under dark condition by TR-FRET assay relative to control; conditions: probe BODIPY FL vindoline, time 61 min
T1 sequence (O75469 whole entry): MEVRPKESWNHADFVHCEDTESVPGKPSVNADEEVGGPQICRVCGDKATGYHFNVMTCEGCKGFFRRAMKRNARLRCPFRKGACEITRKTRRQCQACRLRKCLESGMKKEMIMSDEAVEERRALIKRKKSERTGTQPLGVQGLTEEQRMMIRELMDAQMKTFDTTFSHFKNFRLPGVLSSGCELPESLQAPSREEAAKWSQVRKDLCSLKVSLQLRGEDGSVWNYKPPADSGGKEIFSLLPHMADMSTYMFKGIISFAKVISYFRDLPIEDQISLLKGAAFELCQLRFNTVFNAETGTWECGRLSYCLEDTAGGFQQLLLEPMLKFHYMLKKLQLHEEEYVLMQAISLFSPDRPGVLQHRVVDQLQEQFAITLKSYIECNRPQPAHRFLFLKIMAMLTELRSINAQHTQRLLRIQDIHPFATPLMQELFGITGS

PXR (NR1I2) [2] = molecular target: T2, PXR (NR1I2) (Homo sapiens, UniProt O75469); assay: Inverse agonist activity at human PXR in human HepG2 cells co-expressing luciferase gene under control of CYP3A4 promoter assessed as inhibition in receptor basal activity at 10 uM incubated for 24 hrs by luminescence based analysis relative to control; format: cell-based
T2 sequence (O75469 whole entry): T1 sequence (O75469 whole entry)

[3] = molecular target: T3, Nuclear receptor subfamily 1 group I member 2 (Homo sapiens, UniProt O75469); assay: Antagonist activity at human PXR in human HepG2 cells co-expressing luciferase gene under control of CYP3A4 promoter assessed as inhibition in rifampicin-induced receptor activation at 30 uM incubated for 24 hrs by luminescence based analysis; format: cell-based; conditions: hepg2, 24 h
T3 sequence (O75469 whole entry): T1 sequence (O75469 whole entry)

[4] = molecular target: T3, Nuclear receptor subfamily 1 group I member 2; assay: Agonist activity at human PXR in human HepG2 cells co-expressing luciferase gene under control of CYP3A4 promoter assessed as transcriptional activation at 30 uM incubated for 24 hrs by luminescence based analysis; format: cell-based; conditions: hepg2, 24 h
[5] = molecular target: T3, Nuclear receptor subfamily 1 group I member 2; assay: Agonist activity at human PXR in human HepG2 cells co-expressing luciferase gene under control of CYP3A4 promoter assessed as transcriptional activation incubated for 24 hrs by luminescence based analysis
[6] = molecular target: T3, Nuclear receptor subfamily 1 group I member 2; assay: Agonist activity at human PXR in human HepG2 cells co-expressing luciferase gene under control of CYP3A4 promoter assessed as transcriptional activation at 10 uM incubated for 24 hrs by luminescence based analysis relative to control
[7] = molecular target: T3, Nuclear receptor subfamily 1 group I member 2; assay: Inverse agonist activity at human PXR in human HepG2 cells co-expressing luciferase gene under control of CYP3A4 promoter assessed as inhibition in receptor basal activity at 30 uM incubated for 24 hrs by luminescence based analysis; conditions: hepg2, 24 h
[8] = molecular target: T3, Nuclear receptor subfamily 1 group I member 2; assay: Inhibition of BODIPY FL vindoline binding to recombinant human GST-tagged PXR LBD (111 to 434 residues) expressed in baculovirus infected insect cells incubated for 1 mins under shaking condition followed by 60 mins under dark condition by TR-FRET assay
[9] = molecular target: T4, Bile acid receptor (Homo sapiens) (UniProt Q96RI1); assay: Effect on FXR activity in GeneBLAzer FXR-UAS-bla HEK 293T cells by fluorescence based analysis; format: cell-based
T4 sequence (whole entry): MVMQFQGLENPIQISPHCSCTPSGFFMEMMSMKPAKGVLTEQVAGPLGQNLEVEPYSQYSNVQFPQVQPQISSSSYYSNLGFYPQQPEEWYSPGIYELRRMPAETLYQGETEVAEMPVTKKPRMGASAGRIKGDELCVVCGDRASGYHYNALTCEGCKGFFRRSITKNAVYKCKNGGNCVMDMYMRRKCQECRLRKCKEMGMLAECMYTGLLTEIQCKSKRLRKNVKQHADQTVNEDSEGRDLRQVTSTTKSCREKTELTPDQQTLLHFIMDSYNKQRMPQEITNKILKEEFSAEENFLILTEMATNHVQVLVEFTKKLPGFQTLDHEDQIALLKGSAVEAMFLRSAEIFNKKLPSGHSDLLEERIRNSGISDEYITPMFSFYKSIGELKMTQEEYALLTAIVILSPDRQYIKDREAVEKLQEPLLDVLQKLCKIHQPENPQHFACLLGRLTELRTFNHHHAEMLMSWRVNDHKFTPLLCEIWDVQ
How it was run: (§1)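 Run in agonistic mode (compound alone) or antagonistic mode (compound plus an agonist). Each concentration tested in quadruplicate, at least three times. % activation or % inhibition plotted against concentration, with EC50 or IC50 derived from a sigmoidal dose–response fit.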

[10] = molecular target: T5, Nuclear receptor subfamily 1 group I member 2 (Mus musculus, UniProt O54915); assay: Effect on mouse PXR activity by luciferase reporter assay; how it was run: as §1
T5 sequence (O54915 whole entry): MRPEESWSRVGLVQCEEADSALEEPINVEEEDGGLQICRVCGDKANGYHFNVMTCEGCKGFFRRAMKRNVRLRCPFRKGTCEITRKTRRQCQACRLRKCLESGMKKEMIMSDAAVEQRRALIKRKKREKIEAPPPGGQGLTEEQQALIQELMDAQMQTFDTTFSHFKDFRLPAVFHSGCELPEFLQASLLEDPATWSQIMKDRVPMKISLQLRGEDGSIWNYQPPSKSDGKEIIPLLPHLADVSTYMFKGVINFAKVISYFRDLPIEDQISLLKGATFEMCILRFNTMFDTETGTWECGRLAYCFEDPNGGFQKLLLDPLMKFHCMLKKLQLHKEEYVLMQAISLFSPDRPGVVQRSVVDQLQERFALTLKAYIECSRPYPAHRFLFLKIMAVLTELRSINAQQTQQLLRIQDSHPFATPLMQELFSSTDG

HEK-293T = assay: Cytotoxicity against HEK293T cells assessed as reduction in cell viability measured after 24 to 72 hrs by celltiter-glo luminescent cell viability assay; format: toxicity, cell-based; conditions: human, time 24-72 hrs
How it was run: (§2)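 Cells seeded at 2,500 per well for 1-day or 5,000 per well for 3-day exposure. Viability read by CellTiter-Glo luminescence. Staurosporine (56 μM) set as 100% cytotoxicity. Each concentration run in quadruplicate, at least three times. % cytotoxicity plotted and fitted to a sigmoidal dose–response curve. Means and SDs from three independent experiments.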

[11] = Cytotoxicity against […] Hepa1-6 cells assessed as reduction in cell viability measured after 24 to 72 hrs by celltiter-glo luminescent cell viability assay; format: toxicity, cell-based; conditions: time 24-72 hrs; how it was run: as §2
[12] = molecular target: T6, Vitamin D3 receptor (Homo sapiens) (UniProt P11473); assay: Effect on VDR activity in GeneBLAzer VDR-UAS-bla HEK 293T cells by fluorescence based analysis; format: cell-based; how it was run: as §1
T6 sequence (whole entry): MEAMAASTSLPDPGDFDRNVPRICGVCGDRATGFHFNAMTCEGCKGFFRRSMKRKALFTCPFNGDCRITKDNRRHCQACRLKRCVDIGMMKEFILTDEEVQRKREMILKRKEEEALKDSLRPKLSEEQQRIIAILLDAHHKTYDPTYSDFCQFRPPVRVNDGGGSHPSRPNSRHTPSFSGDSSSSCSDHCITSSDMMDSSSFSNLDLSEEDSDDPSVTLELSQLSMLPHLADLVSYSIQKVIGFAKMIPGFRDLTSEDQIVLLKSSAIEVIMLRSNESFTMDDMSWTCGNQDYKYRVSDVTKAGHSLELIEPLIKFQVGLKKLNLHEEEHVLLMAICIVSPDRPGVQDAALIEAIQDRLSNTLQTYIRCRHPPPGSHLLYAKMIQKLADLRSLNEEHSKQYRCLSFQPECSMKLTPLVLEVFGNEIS

[13] = molecular target: T7, Oxysterols receptor LXR-alpha (Homo sapiens) (UniProt Q13133); assay: Effect on LXRalpha activity in GeneBLAzer LXRalpha-UAS-bla HEK 293T cells by fluorescence based analysis; format: cell-based; how it was run: as §1
T7 sequence (whole entry): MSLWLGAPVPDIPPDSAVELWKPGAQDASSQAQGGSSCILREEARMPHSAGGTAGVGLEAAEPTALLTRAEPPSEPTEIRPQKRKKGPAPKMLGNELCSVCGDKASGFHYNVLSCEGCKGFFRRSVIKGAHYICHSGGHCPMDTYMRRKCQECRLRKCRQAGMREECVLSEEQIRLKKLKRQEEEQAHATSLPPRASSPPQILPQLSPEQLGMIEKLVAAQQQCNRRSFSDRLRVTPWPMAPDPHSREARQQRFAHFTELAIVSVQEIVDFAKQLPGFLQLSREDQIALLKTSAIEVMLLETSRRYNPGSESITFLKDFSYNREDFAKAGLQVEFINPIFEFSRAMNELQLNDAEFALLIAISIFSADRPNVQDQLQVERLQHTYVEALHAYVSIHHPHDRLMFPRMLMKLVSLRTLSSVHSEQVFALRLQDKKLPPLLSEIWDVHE

HepaRG = assay: Cytotoxicity against human HepaRG cells assessed as reduction in cell viability measured after 24 to 72 hrs by celltiter-glo luminescent cell viability assay; format: toxicity, cell-based; conditions: time 24-72 hrs; how it was run: as §2
HepG2 [14] = assay: Cytotoxicity against human HepG2 cells assessed as reduction in cell viability measured after 24 to 72 hrs by celltiter-glo luminescent cell viability assay; format: toxicity, cell-based; conditions: time 24-72 hrs; how it was run: as §2
HepG2 [15] = assay: Effect on CAR activity in human HepG2 cells co-expressing luciferase gene under control of CYP3A4 promoter by luciferase reporter assay; format: cell-based
PXR (NR1I2) [16] = molecular target: T2, PXR (NR1I2); assay: Antagonist activity at human PXR in human HepG2 cells co-expressing luciferase gene under control of CYP3A4 promoter assessed as inhibition in rifampicin-induced receptor activation at 10 uM incubated for 24 hrs by luminescence based analysis relative to control; format: cell-based
[17] = molecular target: T3, Nuclear receptor subfamily 1 group I member 2; assay: Inverse agonist activity at human PXR in human HepG2 cells co-expressing luciferase gene under control of CYP3A4 promoter assessed as inhibition of receptor basal activity incubated for 24 hrs by luminescence based analysis; format: cell-based

Row | Compound | inhibition at 1.017 h, 10 µM [1] [%] | inhibition at 24 h, 10 µM (PXR (NR1I2) [2]) [%] | inhibition (INH) [3] | Activity [4] | INH [7] | other results
1 | CCC[C@@H](C)Oc1ccc(C(C)(C)C)cc1NC(=O)c1nnn(-c2cc(OC)ccc2OC)c1C | 81 | 91 | – | Not Active | – | –
2 | CCCCOc1ccc(C(C)(C)C)cc1NC(=O)c1nnn(-c2cc(OC)ccc2C)c1C | 10 | – | Not Active | – | Not Active | pEC50 [5]: 5.78; activity at 24 h, 10 µM [6]: 16%
3 | CCC[C@H](C)Oc1ccc(C(C)(C)C)cc1NC(=O)c1nnn(-c2cc(C)ccc2OC)c1C | 90 | – | – | Not Active | Not Active | Activity [9]: inactive; Activity [10]: Not Active; Activity (HEK-293T): Non-Toxic; Activity [11]: Non-Toxic; Activity [12]: inactive; Activity [13]: inactive; Activity (HepaRG): Non-Toxic; Activity (HepG2 [14]): Non-Toxic; pIC50 [8]: 8.40; Activity (HepG2 [15]): inactive
4 | CCCOc1ccc(C(C)(C)C)cc1NC(=O)c1nnn(-c2cc(OC)ccc2OC)c1C | 79 | 114 | – | Not Active | – | –
5 | COc1ccc(OC)c(-n2nnc(C(=O)Nc3cc(N(C)C)cc(C(C)(C)C)c3)c2C)c1 | – | – | – | Not Active | – | inhibition at 24 h, 10 µM (PXR (NR1I2) [16]): 110%
6 | COc1ccc(OC)c(-n2nnc(C(=O)Nc3cc(C(C)(C)C)ccc3OCCN3CCOCC3)c2C)c1 | 68 | 81 | – | Not Active | – | pIC50 [17]: 5.85

More lines, main results first:

Row | inhibition at 1.017 h, 10 µM [1] [%] | inhibition at 24 h, 10 µM (PXR (NR1I2) [2]) [%] | inhibition (INH) [3] | Activity [4] | INH [7] | Compound | other results
7 | 50 | 36 | Not Active | Not Active | – | COc1ccc(OC)c(-n2nnc(C(=O)Nc3cccc(N4CCCCC4)c3)c2C)c1 | –
8 | – | – | Not Active | – | Not Active | COc1ccc(OC)c(-n2nnc(C(=O)Nc3ccccc3)c2C)c1 | pEC50 [5]: 4.60; inhibition (INH) ([8]; human, 1.017 h, time 61 min): Not Active; activity at 24 h, 10 µM [6]: 33%
9 | 67 | 138 | – | Not Active | – | COc1ccc(OC)c(-n2nnc(C(=O)Nc3cc(B4OC(C)(C)C(C)(C)O4)cc(C(C)(C)C)c3)c2C)c1 | inhibition at 24 h, 10 µM (PXR (NR1I2) [16]): 104%
